ChEMBL document CHEMBL1157378, “Role for cell density in antifungal drug resistance in Candida albicans biofilms” (2007)
In brackets after ≈: the same amount, converted by molar mass. Activity calls are given as the source filed them. No cut-off for these calls is given here.

Assays:
Candida albicans [1] = experiment: Antimicrobial activity against fluconazole-resistant Candida albicans FH5 dissociated biofilms at cell density of 10^8 cells/ml after 48 hrs by XTT assay; format: functional; conditions: FH5, 48 h
Outline: (§1)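 Polystyrene-well biofilms (48 h, 37°C) washed, then broken up in 100 µl RPMI by scraping and aspiration. Cells used undiluted (about 2 x 10^8 cells/ml equivalent) or adjusted by A600 against a hemacytometer-calibrated yeast standard curve. Drug exposure at 37°C for 48 h (caspofungin 24 h), then XTT/menadione read at 490 nm.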

Candida albicans [2] = experiment: Antimicrobial activity against Chk1 deficient Candida albicans CHK21 at planktonic cell density of 10^3 cells/ml after 48 hrs by XTT assay; format: functional; conditions: CHK21, 48 h
Outline: (§2)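 YNB-grown yeast (50 mM glucose, room temperature, shaken, to ~2 x 10^8 cells/ml) washed into MOPS-buffered RPMI 1640 with L-glutamine and set to the stated density. Exposed to twofold serial drug dilutions (1,024 to 0.0313 µg/ml) at 37°C, 48 h (caspofungin 24 h), with drug-free controls. Read-out: XTT (0.5 g/liter) plus 1 µM menadione, formazan at 490 nm.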

Candida albicans [3] = experiment: Antimicrobial activity against Candida albicans disaggregated biofilms; format: functional
Outline: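 Biofilm grown 48 h at 37°C in RPMI (MOPS-buffered) on polystyrene wells from 1 x 10^6 cells/ml, washed, then dissociated by scraping/aspiration in 100 µl. Used undiluted (about 2 x 10^8 cells/ml) or diluted to about 2 x 10^3 cells/ml. Twofold drug dilutions (1,024 to 0.0313 µg/ml) for 48 h at 37°C (caspofungin 24 h). Read-out is XTT/menadione reduction at 490 nm.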

Candida albicans [4] = experiment: Antimicrobial activity against Candida albicans planktonic forms; format: functional
Outline: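 Yeast grown in YNB/50 mM glucose at room temperature to about 2 x 10^8 cells/ml, washed, and resuspended in MOPS-buffered RPMI 1640. Tested at 2 x 10^3 cells/ml (standard) or at densities from 1 x 10^3 to 1 x 10^8 cells/ml. Incubated with twofold drug dilutions at 37°C for 48 h (caspofungin 24 h). XTT-menadione read-out at 490 nm.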

Candida albicans [5] = experiment: Antimicrobial activity against Chk1 deficient Candida albicans CHK21 at planktonic cell density of 10^8 cells/ml after 48 hrs by XTT assay; format: functional; conditions: CHK21, 48 h; outline: as §2
Candida albicans [6] = experiment: Antimicrobial activity against Candida albicans SC5314 dissociated biofilms grown on silicone-elastomer coated latex surface at cell density of 10^3 cells/ml at 0.25 to 8 ug/ml by XTT assay; format: functional, organism-based
Outline: (§3)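 1-cm discs of denture acrylic, PVC catheter or silicone elastomer-coated latex catheter, ethylene-oxide sterilised. Seeded with 1 ml of 1 x 10^6 cells/ml, adhesion 90 min at 37°C, washed, grown 48 h at 37°C in RPMI. Biofilm scraped off, set to 1 x 10^3 or 1 x 10^8 cells/ml, exposed to fluconazole, read by XTT at 490 nm.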

Candida albicans [7] = experiment: Antimicrobial activity against Candida albicans intact biofilms; format: functional
Outline: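 Biofilm formed in polystyrene wells from 1 x 10^6 cells/ml, 48 h at 37°C in MOPS-buffered RPMI 1640, washed once. Intact biofilm exposed in the same well to twofold serial drug dilutions (1,024 to 0.0313 µg/ml) at 37°C for 48 h (caspofungin 24 h), with drug-free controls. Metabolic activity measured by XTT plus 1 µM menadione, absorbance at 490 nm.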

Candida albicans [8] = experiment: Antimicrobial activity against Cdr1, Cdr2 and Mdr1 deficient Candida albicans DSY1050 dissociated biofilms at cell density of 10^3 cells/ml after 48 hrs by XTT assay; format: functional; conditions: DSY1050, 48 h; outline: as §1
Candida albicans [9] = experiment: Antimicrobial activity against fluconazole-resistant Candida albicans FH5 dissociated biofilms at cell density of 10^3 cells/ml after 48 hrs by XTT assay; format: functional; conditions: FH5, 48 h; outline: as §1
Candida albicans [10] = experiment: Antimicrobial activity against Candida albicans GDH2346 intact biofilms after 48 hrs by XTT assay; format: functional; conditions: GDH2346, 48 h
Outline: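 Biofilm seeded at 1 x 10^6 cells/ml in RPMI in polystyrene microtiter wells and grown 48 h at 37°C in a moist chamber. Washed once and drug added to the same well (twofold dilutions, 1,024 to 0.0313 µg/ml) for 48 h at 37°C (caspofungin 24 h). Read-out: XTT/menadione reduction at 490 nm.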

Candida albicans [11] = experiment: Antimicrobial activity against Candida albicans SC5314 dissociated biofilms grown on polymethylmethacrylate surface at cell density of 10^8 cells/ml at 0.25 to 8 ug/ml by XTT assay; format: functional, organism-based; outline: as §3

Compound: OC(Cn1cncn1)(Cn1cncn1)c1ccc(F)cc1F [FLUCONAZOLE]
- MIC80 (Candida albicans [1]): > 512 µg/mL
- MIC80 (Candida albicans [2]): 0.125 µg/mL (≈ 0.408 µM)
- MIC (Candida albicans [3]): 256 µg/mL (≈ 836 µM)
- MIC (Candida albicans [4]): 2 µg/mL (≈ 6.53 µM)
- MIC80 (Candida albicans [5]): > 64 µg/mL
- Activity (Candida albicans [6]): Active
- MIC (Candida albicans [7]): > 1020 µg/mL
- MIC80 (Candida albicans [8]): 0.125 µg/mL (≈ 0.408 µM)
- MIC80 (Candida albicans [9]): 64 µg/mL (≈ 209 µM)
- MIC80 (Candida albicans [10]): > 512 µg/mL
- Activity (Candida albicans [11]): inactive
